Assay results as given in PubChem BioAssay AID588627 (Johns Hopkins Ion Channel Center, 2011).
In all, about 310,000 compounds went through this assay and about 1,400 (0.45%) were called active.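 Rule for the calls: active = calcium response B-score plate-corrected fluorescence ratio at least 3 library SD, with starting fluorescence B-score inside 5 SD; inactive = the rest.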 The list comes from a sample in which actives are over-represented; it also holds similar structures and randomly drawn compounds.

These compounds were tested against Mas-related G-protein coupled receptor member X1 (Homo sapiens) (UniProt Q96LB2) (assay: MrgX1 activation via calcium signaling – HEK293 cells, Fluo-4 calcium flux, primary screen (AID 588627;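 for B-score: B-score of the peak-minus-trough calcium fluorescence change over baseline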)). Details: Fluo-4 calcium fluorescence, agonist mode, at 10 µM; hits give high values.
Sequence of Mas-related G-protein coupled receptor member X1 (Homo sapiens) (Q96LB2 whole entry, looked up): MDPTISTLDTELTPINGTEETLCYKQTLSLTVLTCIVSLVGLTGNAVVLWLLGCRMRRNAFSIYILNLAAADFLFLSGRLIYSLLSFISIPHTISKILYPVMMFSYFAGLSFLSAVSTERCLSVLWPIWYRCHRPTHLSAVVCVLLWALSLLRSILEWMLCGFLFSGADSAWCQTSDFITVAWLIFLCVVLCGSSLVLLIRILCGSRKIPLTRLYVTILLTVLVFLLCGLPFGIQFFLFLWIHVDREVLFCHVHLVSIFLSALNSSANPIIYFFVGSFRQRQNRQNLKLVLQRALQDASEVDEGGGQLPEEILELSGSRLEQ
Method in brief: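 Test system: HEK293 cells stably expressing human MrgX1 receptor; amount: 15,000 cells per well; doses: compound delivered in addition one of three; times: overnight plating before 1 h dye loading; detection: Fluo-4 NW calcium-flux fluorescence, kinetic read; read-out basis: B-scored fluorescence response ratio; controls: positive and negative controls per plate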
For CCNS(=O)(=O)c1ccc(CCC(=O)N2CCN(c3ccc(OC)cc3)CC2)cc1, the B-score was “inactive”. In the case of CCC1(c2ccccc2)NC(=O)N(CC(=O)c2ccc3c(c2)OCO3)C1=O (stereo not given), the B-score is reported as “inactive”. In the case of CCn1c(SCC(=O)Nc2ccc(C)cc2)nc2nc3c(cc2c1=O)CCCC3, the B-score is reported as “inactive”. In the case of COc1ccc(Nc2ncc(C(=O)N3CCN(c4ccccc4OC)CC3)c3ccccc23)cc1, the B-score is reported as “inactive”. With Cc1ccc(-n2cc(CN(C)Cc3nccn3C)c(-c3cccc(C)c3)n2)cc1 the B-score was “inactive”. For CCCCN1C(N)=NC[C@@H]1CC1CCCCC1, the B-score was 36.9 (active). In the case of COc1ccc(/C=C(\NC(=O)c2ccccc2)C(=O)NCCN2CCOCC2)cc1OC, the B-score is reported as “inactive”. For CC1=NN(c2ccccc2)C(=O)C1C(=O)c1ccc([N+](=O)[O-])cc1 (stereo not given), the B-score was “inactive”. In the case of NC(=O)C1CCN(C(=O)CC2C(=O)NCCN2Cc2cccc(Oc3ccccc3)c2)CC1 (stereo not given), the B-score is reported as “inactive”. For O=C(C[n+]1ccc2c(c1)nnn2-c1ccccc1)c1ccc(Cl)cc1, the B-score was “inactive”. For O=c1nc2s/c(=C\c3ccco3)c(=O)n2nc1Cc1ccccc1, the B-score was “inactive”. In the case of COc1ccc2c(c1)OC(O)(C(F)(F)C(F)F)CC2=O (stereo not given), the B-score is reported as 79.7 (active). COC(=O)C1=C(C(=O)OC)C(c2cc([N+](=O)[O-])ccc2O)c2sc(=O)[nH]c2S1 (stereo not given) was tested, and the B-score was “inactive”. For CCCOc1ccc(C2c3c(oc4cc(C)c(C)cc4c3=O)C(=O)N2CCCN2CCOCC2)cc1 (stereo not given), the B-score was “inactive”. CCN(CC)C(=O)CSC(Nc1cccc(F)c1)=C(C#N)C#N was tested, and the B-score was 39.4 (active). O=[N+]([O-])/C=C/c1ccc2c(ccn2Cc2ccccc2)c1 was tested, and the B-score was 37.8 (active). COc1ccc2c(c1)SC(C)CC2=O (stereo not given) was tested, and the B-score was “inactive”. With Cc1[nH]n(-c2cccc(Cl)c2)c(=O)c1/C=N/n1c(C)nc2ccccc2c1=O the B-score was “inactive”. For COc1ccc(NC2CC(=O)N(C)C2=O)cc1 (stereo not given), the B-score was “inactive”. With CCOc1ccc(NC(=O)c2ccc(NC(=O)CN3C(=O)C(=O)N(CC(C)C)C3=O)cc2)cc1 the B-score was “inactive”. For O=C(N/N=C/c1cc(Cl)cc([N+](=O)[O-])c1O)C(O)(c1ccccc1)c1ccccc1, the B-score was 36.2 (active). O=C(NC(Cc1ccccc1)C(=O)N1CCCC(C(F)(F)F)C1)c1ccccc1 (stereo not given) was tested, and the B-score was “inactive”. For Cc1cc2nc(C(F)(F)F)cc(-c3cccs3)n2n1, the B-score was “inactive”. For CS(=O)(=O)N(CC(=O)N1CCc2ccccc2C1)c1ccc(Br)cc1, the B-score was “inactive”. In the case of COc1ccccc1N(CC(=O)N1CCCCC1)S(=O)(=O)c1ccccc1, the B-score is reported as 50 (active). In the case of COc1ccc(C2c3ccc(O)cc3Oc3ncn(CCCO)c(=N)c32)cc1OC (stereo not given), the B-score is reported as “inactive”. In the case of CCOc1ccc(/C=C/C(=O)N(CC)CC(=O)NCc2cccs2)cc1OC, the B-score is reported as “inactive”. In the case of CC(C)CN(Cc1c(O)ccc2c(=O)c(-c3ccccc3)coc12)CC(C)C, the B-score is reported as “inactive”. For COc1cccc(CN(C)CC(O)COC(c2ccccc2)c2ccccc2C)c1 (stereo not given), the B-score was “inactive”. With CC(C)C(=O)Nc1cccc(NC(=S)NC(=O)C(c2ccccc2)c2ccccc2)c1 the B-score was “inactive”. With COc1ccc(C2(O)C(=O)Nc3ccccc32)cc1 (stereo not given) the B-score was “inactive”. With Cc1ccnc(SCC(N)=O)n1 the B-score was “inactive”. CCN(CC)c1ccc(C(=O)Nn2c(C)nc3ccccc3c2=O)cc1 was tested, and the B-score was “inactive”. In the case of CCCc1nc2c(c(=O)c3ccccc3n2C)c(=O)n1C1CCCCCC1, the B-score is reported as 63 (active). With Cc1ccc(S(=O)(=O)N(CC(=O)NN=C2CCN(C)CC2)c2ccc(F)cc2)cc1 the B-score was “inactive”. For C=CCn1c(=NC(=O)c2cccs2)sc2cc(NC(C)=O)ccc21, the B-score was “inactive”. In the case of O=[N+]([O-])c1ccc(F)cc1Oc1nc(-c2cccnc2)nc2ccccc12, the B-score is reported as “inactive”. For CCN(CC(=O)NC(=O)NCc1ccccc1)Cc1nc2ccccc2c(=O)[nH]1, the B-score was “inactive”. With O=C(CSc1nnc(-c2c[nH]c3ccccc23)n1-c1ccc(F)cc1)NCc1ccco1 the B-score was “inactive”. COc1cc(SC#N)ccc1N=Cc1c(C)[nH]n(-c2ccc(C)cc2)c1=O was tested, and the B-score was “inactive”. With Cc1cc(O)c(C2(O)C(=O)Nc3ccccc32)cc1C (stereo not given) the B-score was “inactive”. COc1ccc2[nH]cc(CCN3C(=O)c4ccc(C(=O)O)cc4C3=O)c2c1 was tested, and the B-score was “inactive”. In the case of COc1ccccc1N1CC(C(=O)Nc2nnc(SCC(=O)NC(C)C)s2)CC1=O (stereo not given), the B-score is reported as “inactive”. CCc1noc(C)c1C(=O)Nc1nc(-c2ccccc2)cs1 was tested, and the B-score was “inactive”. For NC(=O)N1CCCC1C(=O)Nc1ccc(Cl)c(Cl)c1 (stereo not given), the B-score was “inactive”. In the case of CCOC(=O)c1cc2cc(C)ccc2[nH]1, the B-score is reported as “inactive”. With COc1ccc(Cl)cc1C(=O)NNC(=S)NC(=O)/C=C/c1ccco1 the B-score was 51.7 (active). With CCNc1nc(NC(C)C)nc(OCCOC(=O)c2ccccc2)n1 the B-score was “inactive”. With CC(C)(C)N(Cc1ccccc1)C(=O)c1ccncc1 the B-score was “inactive”. For CCOc1ccc(C(c2c(C)[nH][nH]c2=O)c2c(C)[nH][nH]c2=O)cc1OCC, the B-score was “inactive”. With CCCc1cc(=S)n2c([nH]c3ccccc32)c1C#N the B-score was 29.9 (active). For CN(c1cccc(NC(=O)Nc2ccc(Cl)cc2)c1)S(C)(=O)=O, the B-score was “inactive”. With C/C(=N\NC(=O)c1ccc2ccccc2c1)c1cccnc1 the B-score was “inactive”. With COc1ccc(CCNc2ncnc3c2nnn3Cc2ccccc2)cc1 the B-score was “inactive”. With COc1cccc(-c2ccc(SCC(=O)N3CCN(c4ccccc4)CC3)nn2)c1 the B-score was “inactive”. With COc1cc(NC(=O)C2=C(C)OCCS2)c(Cl)cc1C(=O)NCCN1CCN(C)CC1 the B-score was “inactive”. In the case of Cc1c2cnn(CC(=O)NCCCN3CC(C)CC(C)C3)c(=O)c2c(C)n1Cc1ccc(Cl)cc1 (stereo not given), the B-score is reported as “inactive”. With CC(=O)NCC(O)c1ccc([N+](=O)[O-])cc1 (stereo not given) the B-score was “inactive”. In the case of Nc1c(C(=O)c2cccs2)sc2nsc(SCCN3CCCCC3)c12, the B-score is reported as 53.3 (active). With Cc1ccc2nc(/C(C#N)=C\c3ccc(OC(=O)c4cccs4)cc3)[nH]c2c1 the B-score was “inactive”. With CN(c1ccccc1)c1ccc(/C=c2\s/c(=C(/C#N)C(=O)C(C)(C)C)n(Cc3ccco3)c2=O)cc1 the B-score was 193 (active). For C/C(=N\Nc1cccc(C(=O)O)c1)c1ccc2c(c1)Nc1ccccc1S2, the B-score was “inactive”. In the case of O=C(NCCC1CCCCN1S(=O)(=O)c1ccc(F)cc1)C(=O)NC1CC1 (stereo not given), the B-score is reported as “inactive”. For Cc1onc(-c2ccccc2)c1C(=O)NNC(=S)NC(=O)c1ccc(F)cc1, the B-score was 126 (active). With CCCc1[nH]nc2c1C(c1ccc(OC(=O)c3ccco3)cc1)C(C#N)=C(N)O2 (stereo not given) the B-score was “inactive”. O=C(Nc1cccc(Cl)c1)Nc1ccccc1NS(=O)(=O)c1cccs1 was tested, and the B-score was “inactive”. In the case of N#C/C(=C/c1ccc(N2CCCCC2)o1)C(=O)NCCc1c[nH]c2ccccc12, the B-score is reported as 37.2 (active). In the case of CCCc1nc2c(c(=O)c3ccccc3n2C)c(=O)n1-c1cc(C)cc(C)c1, the B-score is reported as “inactive”. With COc1cc(/C=C(\C#N)c2nc3ccccc3[nH]2)ccc1O the B-score was 58.8 (active). With O=C(N/N=C/c1cc(Br)c(O)c([N+](=O)[O-])c1)C(O)(c1ccccc1)c1ccccc1 the B-score was “inactive”.
